From ChEMBL document CHEMBL1148203, “Briarane diterpenes from two species of octocorals, Ellisella sp. and Pteroeides sp” (J Nat Prod, 2004)
Active and inactive are the calls of the source. No cut-off for these calls is given here.

Columns and labels:
Format in all cases: functional, cell-based
[1] = tested on: KB-CV60; assay: Reversal of multidrug resistance in human KB-CV60 cells after 72 hrs by MTT assay
Summary of the method: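 KB-CV60 MDR line (selected from KB-3-1, kept in 1 µg/mL cepharanthine and 60 ng/mL vincristine), RPMI 1640 with 10% newborn calf serum; 10 000 cells/well, 24 h preincubation at 37 °C, 5% CO2; anticancer agent plus sample for 48 h; MTT 3 h, formazan in DMSO, A540 gives % growth inhibition.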

[2] = tested on: KB-C2; assay: Reversal of multidrug resistance in human KB-C2 cells after 72 hrs by MTT assay
Summary of the method: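 KB-C2 MDR line (selected from KB-3-1, kept in 2 µg/mL colchicine), RPMI 1640 with 10% newborn calf serum; 10 000 cells/well, 24 h preincubation at 37 °C, 5% CO2; colchicine plus sample added for 48 h; MTT 3 h, formazan in DMSO, absorbance 540 nm gives % growth inhibition; cytotoxicity checked in parental KB-3-1.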

[3] = tested on: NBT2; assay: Induction of multinuclei formation in rat NBT2 cells assessed as inhibition of cytokinesis at 0.5 to 2 ug/mL after 72 hrs
Summary of the method: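 Rat bladder epithelial NBT-II cells in modified Eagle's medium with 10% heat-inactivated FBS, streptomycin, amphotericin B and glutamic acid; exposed to graded briarane concentrations at 37 °C for 72 h; multinucleation scored by microscopy at 48 and 72 h.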

Row | Structure (SMILES) | Activity [1] | Activity [2] | Activity [3]
1 | CCC(=O)O[C@@H]1C[C@H](OC(C)=O)[C@]2(C)[C@H](OC(C)=O)/C=C\C(CCl)=C/[C@@H]3OC(=O)[C@H](C)[C@@]3(O)[C@@H](OC(C)=O)[C@H]2[C@]1(C)O | inactive | inactive | 
2 | C=C1/C=C/[C@H](OC(C)=O)[C@@]2(C)[C@@H](OC(C)=O)C[C@H]3O[C@@]3(C)[C@@H]2[C@H](OC(C)=O)[C@]2(O)[C@@H](C)C(=O)O[C@H]2[C@H]1Cl | inactive | inactive | 
3 | CC(=O)OCC1=C/[C@@H]2OC(=O)[C@H](C)[C@@]2(O)[C@@H](OC(C)=O)[C@H]2[C@]3(C)O[C@@H]3C[C@H](OC(C)=O)[C@]2(C)[C@@H](OC(C)=O)\C=C\1 | inactive | inactive | 
4 | C=C1[C@H](Cl)[C@@H]2OC(=O)[C@H](C)[C@]23O[C@@]1(O)C[C@H](OC(C)=O)[C@]1(C)[C@H]([C@@H](C)[C@H](OC(=O)c2ccccc2)C[C@@H]1OC(C)=O)[C@@H]3OC(C)=O | Active | Active | 
5 | C=C1/C=C\[C@@H](OC(C)=O)[C@@]2(C)C=C[C@@H](OC(C)=O)[C@](O)(COC(C)=O)[C@@H]2[C@H](OC(C)=O)[C@]2(O)[C@@H](C)C(=O)O[C@H]2[C@H]1Cl |  |  | Active
6 | C=C1CC[C@@H](OC(C)=O)[C@@]2(C)[C@@H](OC(C)=O)CC[C@@]3(CO3)[C@@H]2[C@H](OC(C)=O)[C@]2(O)[C@@H](C)C(=O)O[C@H]2[C@H]1Cl |  |  | Active
